This is an account of results in ChEMBL document CHEMBL1125061, “Antitumor agents. 111. New 4-hydroxylated and 4-halogenated anilino derivatives of 4'-demethylepipodophyllotoxin as potent inhibitors of human DNA topoisomerase II” (1990).

The target in test [1] is T1, DNA topoisomerase II (Homo sapiens) (UniProt P11388+Q02880). Description: Inhibition of DNA topoisomerase II at 100 uM. It is filed as protein assay. The essentials:
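Human DNA topoisomerase II inhibition, tested at 25, 50 and 100 μM. […] The ID₅₀ is set from the degree of inhibition across the three concentrations.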

Test [2] can be described thus: In vitro cytotoxicity against KB cells after a 3-day incubation. Particulars: Homo sapiens, 72 h, read-out: ID50 (the source's name). It is filed as functional. The gist of the method:
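KB cell culture, 3-day incubation with drug; read-out was cell number. ID50 taken as the concentration giving a 50% reduction in cell number.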

Another test is filed under the species Homo sapiens. Description: Cellular protein-DNA complex formation at 10 uM. On the set-up: reference not given here. The class given is functional.
Test [3] addresses T1, DNA topoisomerase II (Homo sapiens). Description: Evaluated for inhibitory activity against DNA topoisomerase II. The class given is protein assay.

A value given as a limit tells only on which side of the number the result lay.

The inhibition is the share of the control response that was lost under treatment. `COc1cc([C@@H]2c3cc4c(cc3[C@@H](Nc3cccc(O)c3)[C@H]3COC(=O)[C@H]23)OCO4)cc(OC)c1OC` gave an inhibition in test [1] of 25%. Besides, the IC50 in test [2] worked out at 310 nM. For the same compound, in the test filed under Homo sapiens, the Complex formation was found to be 37%.
`COc1cc([C@@H]2c3cc4c(cc3[C@@H](O[C@@H]3O[C@@H]5CO[C@@H](C)O[C@H]5[C@H](O)[C@H]3O)[C@H]3COC(=O)[C@H]23)OCO4)cc(OC)c1O` [ETOPOSIDE] displayed an ID50 in test [3] of 50000 nM. In addition, the inhibition in test [1] was 75%. Further, the IC50 in test [2] worked out at 200 nM. The Complex formation in the test listed under Homo sapiens is given as 100%.
In test [1], `COc1cc([C@@H]2c3cc4c(cc3[C@@H](Nc3ccc(O)cc3)[C@H]3COC(=O)[C@H]23)OCO4)cc(OC)c1OC` came in with an inhibition of 25%. Besides, the IC50 in test [2] amounted to 590 nM. This compound also gave a Complex formation in the test listed under Homo sapiens of 21%.
Take `COc1cc([C@@H]2c3cc4c(cc3[C@@H](Nc3ccc(I)cc3)[C@H]3COC(=O)[C@H]23)OCO4)cc(OC)c1O`: the inhibition in test [1] was found to be 25%. Moreover, in test [2], the IC50 was determined as 340 nM. Further, in the test filed under Homo sapiens, the Complex formation worked out at 64%.
With `COc1cc([C@@H]2c3cc4c(cc3[C@@H](Nc3cccc(O)c3)[C@H]3COC(=O)[C@H]23)OCO4)cc(OC)c1O`, the ID50 in test [3] came to 5000 nM. For the same compound, the inhibition in test [1] is > 75%. Besides, in test [2], the IC50 came out at 450 nM. In the test listed under Homo sapiens, the Complex formation amounted to 290%.
Take `COc1cc([C@@H]2c3cc4c(cc3[C@@H](Nc3ccccc3Cl)[C@H]3COC(=O)[C@H]23)OCO4)cc(OC)c1O`: the inhibition in test [1] turned out to be 25%. In addition, the IC50 in test [2] came out at 2340 nM. The compound also registered a Complex formation in the test filed under Homo sapiens of 32%.
As for `COc1cc([C@@H]2c3cc4c(cc3[C@@H](Nc3cc(F)cc(F)c3)[C@H]3COC(=O)[C@H]23)OCO4)cc(OC)c1O`, the ID50 in test [3] was determined as 50000 nM. In addition, the inhibition in test [1] amounted to 50%. Moreover, the IC50 in test [2] was found to be 1080 nM. In the test filed under Homo sapiens, this compound yielded a Complex formation of 115%.
Regarding `COc1cc([C@@H]2c3cc4c(cc3[C@@H](Nc3cccc(Br)c3)[C@H]3COC(=O)[C@H]23)OCO4)cc(OC)c1O`, in test [1], the inhibition is 25%. In test [2], the IC50 was 2360 nM. In the test listed under Homo sapiens, the Complex formation came out at 62%.
`COc1cc([C@@H]2c3cc4c(cc3[C@@H](Nc3ccccc3O)[C@H]3COC(=O)[C@H]23)OCO4)cc(OC)c1O` yielded an ID50 in test [3] of 25000 nM. The inhibition in test [1] is > 75%. The IC50 in test [2] came out at 4540 nM. This compound also returned a Complex formation in the test listed under Homo sapiens of 151%.
The matching figures for `COc1cc([C@@H]2c3cc4c(cc3[C@@H](Nc3ccc(O)cc3)[C@H]3COC(=O)[C@H]23)OCO4)cc(OC)c1O`: 25000 nM, 75%, 2260 nM and 211%.
Compound `COc1cc([C@@H]2c3cc4c(cc3[C@@H](Nc3ccccc3O)[C@H]3COC(=O)[C@H]23)OCO4)cc(OC)c1OC` showed an inhibition in test [1] of 25%. Further, the IC50 in test [2] was found to be 4110 nM. This compound registered a Complex formation in the test filed under Homo sapiens of 6%.
For the compound `COc1cc([C@@H]2c3cc4c(cc3[C@@H](Nc3ccc(F)cc3)[C@H]3COC(=O)[C@H]23)OCO4)cc(OC)c1O`, the ID50 in test [3] was determined as 10000 nM. Moreover, in test [1], the inhibition is > 75%. Besides, the IC50 in test [2] stood at 240 nM. Further, in the test listed under Homo sapiens, the Complex formation was found to be 213%.
In test [3], `COc1cc([C@@H]2c3cc4c(cc3[C@@H](Nc3cccc(F)c3)[C@H]3COC(=O)[C@H]23)OCO4)cc(OC)c1O` had an ID50 of 50000 nM. For the same compound, in test [1], the inhibition amounted to 75%. The IC50 in test [2] is 230 nM. The Complex formation in the test filed under Homo sapiens is given as 158%.
The matching figures for `COc1cc([C@@H]2c3cc4c(cc3[C@@H](Nc3ccc(Cl)cc3)[C@H]3COC(=O)[C@H]23)OCO4)cc(OC)c1O`: 50000 nM, 75%, 220 nM and 99%.
On to `COc1cc([C@@H]2c3cc4c(cc3[C@@H](Nc3ccccc3F)[C@H]3COC(=O)[C@H]23)OCO4)cc(OC)c1O`, for which the inhibition in test [1] worked out at 50%. Moreover, the IC50 in test [2] was determined as 250 nM. In addition, the Complex formation in the test filed under Homo sapiens was found to be 121%.
With `COc1cc([C@@H]2c3cc4c(cc3[C@@H](Nc3cccc(Cl)c3)[C@H]3COC(=O)[C@H]23)OCO4)cc(OC)c1O`, the inhibition in test [1] came to 50%. Further, in test [2], the IC50 stood at 2290 nM. In the test listed under Homo sapiens, this compound registered a Complex formation of 51%.
For the compound `COc1cc([C@@H]2c3cc4c(cc3[C@@H](Nc3ccc(Br)cc3)[C@H]3COC(=O)[C@H]23)OCO4)cc(OC)c1O`, the ID50 in test [3] amounted to 100000 nM. In test [1], this compound came in with an inhibition of 50%. For the same compound, the IC50 in test [2] turned out to be 220 nM. Also, the Complex formation in the test filed under Homo sapiens turned out to be 179%.
